# Data as given in ChEMBL document CHEMBL1149142, “Synthesis, biological activity and molecular modeling of 6-benzylthioinosine analogues as subversive substrates of Toxoplasma gondii adenosine kinase” (2004).
# Key:
# Assay type in all cases: functional
# [1] = Effect of compound on percent survival of human fibroblast cells in culture was determined at 50 uM; conditions: read-out: Survival
# In short: (§1)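 Uninfected human foreskin fibroblast monolayers (≤30 passages) in RPMI 1640 are attached for at least 24 h at 37 °C in 5% CO2. Compound is added at the same concentrations as in the parasite assay and incubated 48 h. MTT is added for 4 h, formazan is dissolved in DMSO, and absorbance is read at 540 nm; at least triplicates.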
# [2] = test system: Toxoplasma gondii; experiment: Effect of compound on percent survival of adenosine kinase deficient strain of Toxoplasma gondii (TgAKe-3) grown in human fibroblast cells at 50 uM
# In short: (§2)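 Human foreskin fibroblast monolayers (≤30 passages) in RPMI 1640 are infected with tachyzoites at one parasite per cell in 3% FBS for 1 h, then washed, with FBS kept at 10%. Compound is added in 50% ethanol stock (2.5% ethanol final) and incubated 18 h. Medium is replaced with drug-free [5,6-3H]uracil (2 μCi/mL) for 6 h. TCA-precipitable radioactivity is counted; at least triplicates.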
# [3] = test system: Toxoplasma gondii; experiment: Effect of compound on percent survival of wild type (RH) strain of Toxoplasma gondii grown in human fibroblast cells at 50 uM; in short: as §2
# [4] = Effect of compound on percent survival of human fibroblast cells in culture was determined at 5 uM; conditions: read-out: Survival; in short: as §1
# [5] = test system: Toxoplasma gondii; experiment: Effect of compound on percent survival of wild type (RH) strain of Toxoplasma gondii grown in human fibroblast cells at 5 uM; in short: as §2
# [6] = test system: Toxoplasma gondii; experiment: Effect of compound on percent survival of adenosine kinase deficient strain of Toxoplasma gondii (TgAKe-3) grown in human fibroblast cells at 10 uM; in short: as §2
# [7] = test system: Toxoplasma gondii; experiment: Effect of compound on percent survival of adenosine kinase deficient strain of Toxoplasma gondii (TgAKe-3) grown in human fibroblast cells at 25 uM; in short: as §2
# [8] = test system: Toxoplasma gondii; experiment: Effect of compound on percent survival of wild type (RH) strain of Toxoplasma gondii grown in human fibroblast cells at 0 uM; in short: as §2
# [9] = Effect of compound on percent survival of human fibroblast cells in culture was determined at 25 uM; conditions: read-out: Survival; in short: as §1
# [10] = Effect of compound on percent survival of human fibroblast cells in culture was determined at 10 uM; conditions: read-out: Survival; in short: as §1
# [11] = Effect of compound on percent survival of human fibroblast cells in culture was determined at 0 uM; in short: as §1
# [12] = test system: Toxoplasma gondii; experiment: Effect of compound on percent survival of wild type (RH) strain of Toxoplasma gondii grown in human fibroblast cells at 25 uM; in short: as §2
# [13] = test system: Toxoplasma gondii; experiment: Effect of compound on percent survival of adenosine kinase deficient strain of Toxoplasma gondii (TgAKe-3) grown in human fibroblast cells at 5 uM; in short: as §2
# [14] = test system: Toxoplasma gondii; experiment: Effect of compound on percent survival of wild type (RH) strain of Toxoplasma gondii grown in human fibroblast cells at 10 uM; in short: as §2
# [15] = test system: Toxoplasma gondii; experiment: Effect of compound on percent survival of adenosine kinase deficient strain of Toxoplasma gondii (TgAKe-3) grown in human fibroblast cells at 0 uM; in short: as §2
Structure (SMILES),viability at 50 µM [1],survival at 50 µM [2],survival at 50 µM [3],viability at 5 µM [4],survival at 5 µM [5],survival at 10 µM [6],survival at 25 µM [7],Survival [8],viability at 25 µM [9],viability at 10 µM [10],Survival [11],survival at 25 µM [12],survival at 5 µM [13],survival at 10 µM [14],Survival [15]
OC[C@H]1O[C@@H](n2cnc3c(SCc4ccc(OC(F)(F)F)cc4)ncnc32)[C@H](O)[C@@H]1O,98.6%,95.1%,44%,100%,93.1%,100%,97.6%,100%,97.4%,99.9%,100%,54.5%,100%,64.9%,100%
CCc1nc(N)nc(N)c1-c1ccc(Cl)cc1 [PYRIMETHAMINE],100%,,6.9%,100%,53.8%,,,100%,100%,98.8%,100%,11.8%,,36.3%,
CC(C)(C)c1ccc(CSc2ncnc3c2ncn3[C@@H]2O[C@H](CO)[C@@H](O)[C@H]2O)cc1,99.7%,100%,12.2%,97.4%,83.3%,100%,100%,100%,100%,100%,100%,47.2%,100%,71.7%,100%
